Bcl-2 Bim block: inhibitors of Bim-Bcl-2 binding, primary screen, biochemical, multiplexed, human Bcl-2 family | Apoptosis regulator Bcl-2 (Homo sapiens), P10415 | Bead-based flow cytometry, Bim peptide-Bcl-2 binding | inhibition, % at 10 µM | hit rate 0.06% among 190,000; in the data active = inhibition above about 40%;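 also: 0% = no compound wells with probe peptide and 100% = reference peptide inhibitor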
Biofilm kill mix: clotrimazole potentiators killing C. albicans biofilm, primary screen, 4-compound mixtures. hit rate 0.02% among 120,000. C. albicans biofilm persisters + clotrimazole, fluorescence viability; primary screen in compound mixtures of four per well. inhibition, % at 7.6 µM. AID 1242, 2008;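 active = inhibition above 30.3% in the primary screen of four-compound pools, then above 30% when the compound was retested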;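 also: compounds exposed to preformed 24 h biofilms for 48 h; 0% = untreated biofilm control and 100% = clotrimazole plus chlorhexidine kill blank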
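Assay system: C. albicans biofilms / Medium: RPMI/MOPS medium, pH 7.0 / Schedule: biofilm formation 24 h, compound exposure 48 h, 37 °C / Measured by: Alamar Blue fluorescence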
Bfl-1 Bim block: inhibitors of Bim binding to Bfl-1, primary screen, biochemical, multiplexed, bead-based flow cytometry; Bcl-2-related protein A1 (Homo sapiens), Q16548; Bim-Bfl-1 binding inhibition; hit rate 0.12% among 190,000; AID 1008, 2008; inhibition, % at 10 µM;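 also: 0% = wells without compound plus tracer and 100% = blocker peptide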
Target sequence (Q16548 whole entry, looked up): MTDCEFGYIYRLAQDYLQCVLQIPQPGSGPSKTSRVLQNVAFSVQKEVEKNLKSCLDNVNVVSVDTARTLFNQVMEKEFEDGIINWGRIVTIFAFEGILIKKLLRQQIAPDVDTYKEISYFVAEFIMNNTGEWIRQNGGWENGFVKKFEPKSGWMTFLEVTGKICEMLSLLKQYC
Bim-Bcl-W: inhibitors of Bim binding to Bcl-W, primary screen, biochemical, multiplexed, bead-based flow cytometry | Bcl-2-like protein 2 (Homo sapiens), Q92843 | Bim peptide-Bcl-W binding | inhibition, % at 10 µM | hit rate 0.02% among 190,000 | AID 952, 2007;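 also: 0% = bound tracer without compound and 100% = peptide blocker; higher means less fluorescent Bim peptide bound to Bcl-W beads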
Target sequence (Q92843 whole entry, looked up): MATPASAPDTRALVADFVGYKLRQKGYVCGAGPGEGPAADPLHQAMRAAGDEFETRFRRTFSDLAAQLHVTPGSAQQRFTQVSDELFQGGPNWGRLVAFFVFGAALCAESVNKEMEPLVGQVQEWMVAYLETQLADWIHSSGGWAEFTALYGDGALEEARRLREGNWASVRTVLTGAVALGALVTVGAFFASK
Bim-Bcl-XL: inhibitors of Bim-Bcl-XL binding, primary screen, biochemical, multiplexed, bead flow cytometry, human Bcl-XL; Bcl-2-like protein 1 (Homo sapiens), Q07817; Bim peptide-Bcl-XL binding, fluorescence; inhibition, % at 10 µM; hit rate 0.04% among 190,000
Bim-Bcl-B: inhibitors of Bim-Bcl-B binding, primary screen, biochemical, multiplexed, human Bcl-2 family. bead-based flow cytometry, Bim peptide-Bcl-B binding. inhibition, % at 10 µM. hit rate 0.073% among 190,000. AID 951, 2007;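 also: 0% = tracer peptide without compound and 100% = reference inhibitor peptide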
Target sequence (Q9HD36 whole entry, looked up): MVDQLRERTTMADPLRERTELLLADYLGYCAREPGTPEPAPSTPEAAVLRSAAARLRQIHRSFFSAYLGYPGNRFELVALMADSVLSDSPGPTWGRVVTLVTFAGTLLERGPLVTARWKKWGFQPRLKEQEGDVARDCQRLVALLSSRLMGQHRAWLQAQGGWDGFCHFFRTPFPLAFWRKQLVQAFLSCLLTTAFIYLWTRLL
Starred values were filed as active, the others as inactive; . = no result given. In the library only some 0.17% were active in any assay of this set; here they are far more common. Rule as the data show it, unless noted: active = inhibition above about 40%.

SMILES	Bcl-2 Bim block	Biofilm kill mix	Bfl-1 Bim block	Bim-Bcl-W	Bim-Bcl-XL	Bim-Bcl-B
CCN=c1scc(C)n1/N=C/c1ccc(O)c(O)c1O	19	.	51*	21	8	-2
CNC(=S)N1N=C(c2ccc(C)cc2)CC1c1ccc(Br)cc1 (centres undefined)	-7	.	-11	0	0	-8
Cc1ccc(Nc2nc(N)nc(CN3CCN(Cc4ccc5c(c4)OCO5)CC3)n2)cc1C	-3	33*	-10	-3	-6	-5
COC(=O)c1c(C(=O)OC)c2cccc3cc(-c4ccccc4)c4ccc1c4n32	15	.	44*	34	4	-8
COc1cc(C2NC(=O)NC(C)=C2[N+](=O)[O-])cc(OC)c1OC (centres undefined)	.	10	.	.	.	.
CCc1cccc(CC)c1NC(=S)N1CCn2cccc2C1c1cccnc1 (centres undefined)	21	17	25	20	27	49*
Cc1ccc(OC(=O)c2ccc3snnc3c2)cc1	81*	.	62*	11	14	81*
O=C(O)CC1S/C(=N/N=C/C=C/c2ccccc2[N+](=O)[O-])NC1=O (centres undefined)	34	6	46*	34	50*	28
CSc1nnc2c3cc(C)ccc3n(Cc3ccccc3)c2n1	48*	.	20	18	14	39
CC(=O)NCCc1nc2cc(NC(=O)c3cccs3)ccc2n1C	-4	12	-3	1	-1	-1
CC(C)CC(=O)OCc1cn(-c2ccccc2)nn1	83*	.	58*	1	10	80*
O=c1[nH]c(CN2CCN(C/C=C/c3ccccc3)CC2)nc2cc(Cl)ccc12	-5	.	-7	-1	-3	-9
O=C1S/C(=C/c2ccc(N3CCOCC3)o2)C(=O)N1Cc1ccc(F)cc1	-2	.	27	7	5	-11
CC(C)(C)NC(=O)C1CC(=O)OC12CCOC(C)(C)C2 (centres undefined)	-3	12	-15	-1	-1	-6
COc1ccc(/C=N/NC(=O)c2ccncc2)c(C(=O)O)c1OC	.	32	.	.	.	.
CCN(CC)c1ccc2c(c1)CCCN2	41*	.	62*	49*	15	28
CN(C)/C=C/C(=O)c1ccc(C(F)(F)F)cc1F	74*	12	22	23	94*	89*
N#Cc1c(-c2ccncc2)c2c([nH]c1=S)CCCC2	-2	.	2	0	0	-9
CC1(C)SC(=S)N(/N=C/c2ccccc2O)C1N(O)C(=O)Nc1ccccc1 (centres undefined)	.	21	.	.	.	.
CNc1nc2ccccc2n1/N=C/c1cccc(OC)c1OC	92*	.	.	29	38	.
O=C(CCl)Nc1cccc2ncccc12	25	27	21	25	34	57*
Cc1ccc(NC(=S)N2CCn3cccc3C2c2cccnc2)cc1 (centres undefined)	-1	17	-1	-1	-4	18
CC(C)c1ccc(C2CC(c3ccc(Br)cc3)=NN2C(N)=S)cc1 (centres undefined)	-1	5	-2	-3	-3	66*
CC1(C)SC(=S)N(NC(=O)Nc2ccccc2)C1N(O)C(=O)Nc1cccc2ccccc12 (centres undefined)	38	4	48*	37	45*	32
Cc1c(N2C(=O)c3ccc4c5c(ccc(c35)C2=O)CC4)c(=O)n(-c2ccccc2)n1C	17	.	3	5	4	58*
SMILES	Bcl-2 Bim block	Biofilm kill mix	Bfl-1 Bim block	Bim-Bcl-W	Bim-Bcl-XL	Bim-Bcl-B
Cc1ccc(Nc2nc(N)nc(CN3CCN(Cc4ccc5c(c4)OCO5)CC3)n2)cc1Cl	-4	.	-4	-7	0	-4
c1cc(CNC23CC4CC(CC(C4)C2)C3)ccn1	-4	7	-8	-3	0	-2
O=C(c1ccccc1NS(=O)(=O)c1ccc(F)cc1)N1CCCC1	-14	.	-16	-1	-13	-9
Cc1ccc(C)c(OCc2nnc(SCC(=O)NCc3ccc4c(c3)OCO4)o2)c1	-4	9	-5	1	1	-2
COc1ccc(N2C(=O)c3ccccc3C2=O)cc1	-2	-4	-6	-4	-4	-5
COCCN=c1scc(-c2cccs2)n1/N=C/c1ccc(O)c(O)c1O	21	15	40*	21	6	0
Cc1nc2ccc(NC(=O)c3cc([N+](=O)[O-])cc([N+](=O)[O-])c3Cl)cc2s1	13	13	52*	6	1	2
CCCCCNC(=O)C(=O)C1C(=O)Nc2ccccc21 (centres undefined)	.	17	.	.	.	.
CC(CCO)Nc1nc2c(c(=O)n(C)c(=O)n2C)n1Cc1cccc(Br)c1 (centres undefined)	-8	.	-12	1	-4	-5
CC(=O)N/N=C/c1cc(C(C)C)cc(/C=N/NC(C)=O)c1O	-1	5	-6	-2	-3	-4
N#Cc1cc(-c2ccccc2)nn1-c1ccccc1	9	.	57*	24	3	-9
Cn1c(CCNC(=O)C2CCCCC2)nc2cc(NC(=O)c3cccs3)ccc21	91*	6	59*	8	15	86*
COc1cc(/C=N/Nc2nn3cnnc3c3ccccc23)ccc1O	8	.	3	27	42*	27
COc1ccccc1-n1c(-c2ccc(Cl)cc2)c[nH]c1=S	0	9	5	-2	-5	42*
CC(C)=C1C(=O)NN(c2cccc(Cl)c2)C1=O	2	19	4	-2	-9	0
CCNCc1ccccc1OCc1ccccc1	0	11	-3	-2	1	-2
Cc1[nH]nc(SCC(=O)NCc2ccc(F)cc2)c1[N+](=O)[O-]	30	2	36	30	42*	24
O=C1CC(c2cccs2)c2ccc3ccccc3c2N1 (centres undefined)	-4	15	-7	-1	-2	-5
Cc1cnc(NS(=O)(=O)c2ccc(Cl)cc2)c(Br)c1	.	4	.	.	.	.
COc1cc2[nH]c(=S)nc(Nc3ccc(NC(C)=O)cc3)c2cc1OC	21	1	29	33	50*	31
Cc1ccc(/C=C/C2=Cc3c(sc(NC(=O)CSc4n[nH]c(N)n4)c3C#N)C(C)(C)C2)o1	19	.	47*	26	16	7
O=C1NC(=S)S/C1=C/c1ccc(N2CCOCC2)o1	34	12	53*	36	18	11
CCOc1ccc(S(=O)(=O)Nc2cccc(C)c2)c2cccnc12	0	5	-2	4	-1	2
